In ChEMBL document CHEMBL3421626, “Prenylated benzophenones from Triadenum japonicum” (2015):
In brackets after ≈: the same amount, converted by molar mass. Numbered stars: 1 amine (or outer) side, 2 acyl side, 3 side chain; on linkers, the order of the positions; unused ones are H or OH. Bridge positions count the residues as written; N and C are the ends. Square brackets hold non-standard residues; d marks the D form. Peptide text beside a SMILES is read from it. * marks the point of attachment. hTyr(3S-OH,4S-OH,3'-OSO3H) = N[C@H](C(=O)O)[C@H](O)[C@@H](O)c1ccc(O)c(OS(=O)(=O)O)c1; Orn(4R-OH,5R-OH) = O=C([C@H](C[C@@H](O)[C@@H](O)N[*:3])N[*:1])[*:2]; Pro(3S-OH,4S-Me) = C[C@H]1CN[C@H](C(=O)O)[C@H]1O; X1 = CCCCCOc1ccc(-c2cc(-c3ccc(C(=O)*)cc3)no2)cc1; Gln(3R-OH) = NC(=O)C[C@@H](O)[C@H](N)C(=O)O; Hyp = O=C(O)[C@@H]1C[C@@H](O)CN1

What was measured:
Format in all cases: functional
Candida albicans = assay: Antimicrobial activity against Candida albicans IFM62680 assessed as reduction in […] growth incubated for 48 hrs by microbroth dilution method; conditions: IFM62680, 48 h
Escherichia coli = assay: Antimicrobial activity against Escherichia coli assessed as reduction in bacterial growth incubated for 48 hrs by microbroth dilution method
Outline: (§1)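 Panel assay run per a previously reported protocol. Amphotericin B, micafungin, hygromycin B and kanamycin served as control agents across the organism panel.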

Aspergillus niger = assay: Antimicrobial activity against Aspergillus niger IFM62678 assessed as reduction in […] growth incubated for 48 hrs by microbroth dilution method; conditions: IFM62678, 48 h; outline: as §1
Staphylococcus aureus = assay: Antimicrobial activity against Staphylococcus aureus assessed as reduction in bacterial growth incubated for 48 hrs by microbroth dilution method; outline: as §1
Micrococcus luteus = assay: Antimicrobial activity against Micrococcus luteus assessed as reduction in bacterial growth incubated for 48 hrs by microbroth dilution method; outline: as §1
Bacillus subtilis = assay: Antimicrobial activity against Bacillus subtilis assessed as reduction in bacterial growth incubated for 48 hrs by microbroth dilution method; outline: as §1
[1] = system: Trichophyton mentagrophytes; assay: Antimicrobial activity against Trichophyton mentagrophytes IFM62679 assessed as reduction in […] growth incubated for 48 hrs by microbroth dilution method; conditions: IFM62679, 48 h; outline: as §1

Q: Which IC50 (Candida albicans) does the source give for CC(C)=CC[C@]12C[C@H]3C[C@@H](C(C)(C)OO)OO[C@]3(C)C[C@](CC=C(C)C)(C1=O)C(O)=C(C(=O)c1ccccc1)C2=O here?
A: 8 µg/mL (≈ 14.1 µM)

Q: Which results are given for CN[C@H]1C[C@@H](N)[C@H](O)[C@@H](O[C@@H]2O[C@H](CO)[C@H](O)[C@H]3O[C@@]4(O[C@H]23)O[C@H]([C@H](N)CO)[C@H](O)[C@H](O)[C@H]4O)[C@@H]1O?
A: MIC (Escherichia coli): 2 µg/mL (≈ 3.79 µM); IC50 (Candida albicans): 3.9 µg/mL (≈ 7.39 µM); IC50 (Aspergillus niger): 1 µg/mL (≈ 1.9 µM); MIC (Staphylococcus aureus): 0.5 µg/mL (≈ 0.948 µM); MIC (Micrococcus luteus): 1 µg/mL (≈ 1.9 µM); MIC (Bacillus subtilis): 2 µg/mL (≈ 3.79 µM); IC50 [1]: 1 µg/mL (≈ 1.9 µM)

Q: What does the source list for NC[C@H]1O[C@H](O[C@H]2[C@H](O)[C@@H](O[C@H]3O[C@H](CO)[C@@H](O)[C@H](N)[C@H]3O)[C@H](N)C[C@@H]2N)[C@H](O)[C@@H](O)[C@@H]1O [KANAMYCIN]?
A: MIC (Escherichia coli): < 0.1 µg/mL; IC50 (Candida albicans): > 62.5 µg/mL; IC50 (Aspergillus niger): 31.3 µg/mL (≈ 64.6 µM); MIC (Staphylococcus aureus): < 0.1 µg/mL; MIC (Micrococcus luteus): 1 µg/mL (≈ 2.06 µM); MIC (Bacillus subtilis): < 0.1 µg/mL; IC50 [1]: 7.8 µg/mL (≈ 16.1 µM)

Q: Which MIC (Escherichia coli) does the source give for CC(C)=CC[C@@H]1C[C@@]2(CC=C(C)C)C(=O)C3(CC=C(C)C)C[C@]1(C)[C@]2(O)/C(=C(/O)c1ccccc1)C3=O here?
A: 8 µg/mL (≈ 15.9 µM)

Q: What about the IC50 (Candida albicans) of the same compound?
A: 32 µg/mL (≈ 63.7 µM)

Q: What about the IC50 (Aspergillus niger) of the same compound?
A: 16 µg/mL (≈ 31.8 µM)

Q: What about the MIC (Staphylococcus aureus) of the same compound?
A: 16 µg/mL (≈ 31.8 µM)

Q: And the MIC (Micrococcus luteus)?
A: 32 µg/mL (≈ 63.7 µM)

Q: What about the MIC (Bacillus subtilis) of the same compound?
A: 16 µg/mL (≈ 31.8 µM)

Q: And the IC50 [1]?
A: 8 µg/mL (≈ 15.9 µM)

Q: C[C@@H]1[C@H](O)[C@@H](C)/C=C/C=C/C=C/C=C/C=C/C=C/C=C/[C@H](O[C@@H]2O[C@H](C)[C@@H](O)[C@H](N)[C@@H]2O)C[C@@H]2O[C@](O)(C[C@@H](O)C[C@@H](O)[C@H](O)CC[C@@H](O)C[C@@H](O)CC(=O)O[C@H]1C)C[C@H](O)[C@H]2C(=O)O [AMPHOTERICIN B] was tested. Which MIC (Escherichia coli) did it give?
A: > 31.2 µg/mL

Q: What about the IC50 (Candida albicans) of the same compound?
A: 1 µg/mL (≈ 1.08 µM)

Q: And the IC50 (Aspergillus niger)?
A: 1.8 µg/mL (≈ 1.95 µM)

Q: What about the MIC (Staphylococcus aureus) of the same compound?
A: > 31.2 µg/mL

Q: And the MIC (Micrococcus luteus)?
A: > 31.2 µg/mL

Q: And the MIC (Bacillus subtilis)?
A: > 31.2 µg/mL

Q: And the IC50 [1]?
A: 3.9 µg/mL (≈ 4.22 µM)

Q: With CCCCCOc1ccc(-c2cc(-c3ccc(C(=O)N[C@H]4C[C@@H](O)[C@@H](O)NC(=O)[C@@H]5[C@@H](O)[C@@H](C)CN5C(=O)[C@H]([C@H](O)CC(N)=O)NC(=O)[C@H]([C@H](O)[C@@H](O)c5ccc(O)c(OS(=O)(=O)O)c5)NC(=O)[C@@H]5C[C@@H](O)CN5C(=O)[C@H]([C@@H](C)O)NC4=O)cc3)no2)cc1 [MICAFUNGIN] (X1-[Orn(4R-OH,5R-OH)]T[Hyp][hTyr(3S-OH,4S-OH,3'-OSO3H)][Gln(3R-OH)][Pro(3S-OH,4S-Me)]; lactam 1-C) as the compound, how does the MIC (Escherichia coli) read?
A: > 62.5 µg/mL

Q: And the IC50 (Candida albicans)?
A: < 0.1 µg/mL

Q: And the IC50 (Aspergillus niger)?
A: < 0.1 µg/mL

Q: And the MIC (Staphylococcus aureus)?
A: 0.5 µg/mL (≈ 0.394 µM)

Q: And the MIC (Micrococcus luteus)?
A: 7.8 µg/mL (≈ 6.14 µM)

Q: And the MIC (Bacillus subtilis)?
A: 0.5 µg/mL (≈ 0.394 µM)

Q: And the IC50 [1]?
A: < 0.1 µg/mL
